The text below walks through data of ChEMBL document CHEMBL3351454, “Design, synthesis, antimicrobial evaluation and molecular docking studies of some new thiophene, pyrazole and pyridone derivatives bearing sulfisoxazole moiety” (2014).

Values after ≈ are worked out from the molar mass of the structure shown.

For one assay, the system named is Streptococcus pneumoniae. The experiment in a line: Antimicrobial activity against Streptococcus pneumoniae RCMB 010010 assessed as absence of turbidity after 24 hrs. It counts as functional. To be noted: RCMB 010010, 24 h. In outline:
(§1)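 Broth microdilution in Müller–Hinton broth. DMF stocks at 1000 µg/mL were diluted in broth to give twofold serial dilutions over 500–0.007 µg/mL. Bacterial inoculum was about 10^6 CFU/mL in 96-well plates, sealed and incubated at 37 °C for 24 h in a humid chamber. MIC was taken as the lowest concentration with no visible turbidity. DMF and uninoculated-medium controls were included. Only compounds giving zones >10 mm were tested.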
A word on the MIC: it is the lowest concentration found to suppress growth. On to `Cc1noc(NS(=O)(=O)c2ccc(NC(=O)c3cn[nH]c3N)cc2)c1C`, for which the MIC was determined as 7.81 µg/mL (≈ 20.7 µM).

`CCOc1ccc(-n2nc(C(=O)Nc3ccc(S(=O)(=O)Nc4onc(C)c4C)cc3)c(N)c2C#N)cc1`: the MIC came out at 1.95 µg/mL (≈ 3.74 µM).

In another assay the test system is Escherichia coli. The experiment in a line: Antimicrobial activity against Escherichia coli RCMB 010052 assessed as inhibition zone at 5 mg/ml after 24 hrs. The format is functional. Particulars: RCMB 010052, 24 h, read-out: IZ. In short, it runs like this:
(§2)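 Agar diffusion on nutrient agar seeded with 10^6 CFU/mL bacteria. Filter-paper disks were loaded with 100 µL of a 5 mg/mL compound solution in DMF, with a DMF-only control. Incubation was 37 °C for 24 h. Inhibition zone in mm (mean ± SD, triplicate plates) was measured beyond the 6 mm diameter.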
In the case of `Cc1noc(NS(=O)(=O)c2ccc(NC(=O)c3cn[nH]c3N)cc2)c1C`, the zone of inhibition at 5000 µg/mL was 13 mm.

On to `CCOc1ccc(-n2nc(C(=O)Nc3ccc(S(=O)(=O)Nc4onc(C)c4C)cc3)c(N)c2C#N)cc1`, for which the zone of inhibition at 5000 µg/mL was determined as 16.4 mm.

Another assay relates to Klebsiella pneumoniae. Kind of assay: Antimicrobial activity against Klebsiella pneumoniae RCMB 010093 assessed as absence of turbidity after 24 hrs. It counts as functional. To be noted: RCMB 010093, 24 h. In short, it runs like this:
as §1
With `Cc1noc(NS(=O)(=O)c2ccc(NC(=O)c3cn[nH]c3N)cc2)c1C`, the MIC turned out to be 125 µg/mL (≈ 332 µM).

For `CCOc1ccc(-n2nc(C(=O)Nc3ccc(S(=O)(=O)Nc4onc(C)c4C)cc3)c(N)c2C#N)cc1`, the MIC was found to be 0.06 µg/mL (≈ 0.115 µM).

The next assay concerns Klebsiella pneumoniae. The experiment in a line: Antimicrobial activity against Klebsiella pneumoniae RCMB 010093 assessed as inhibition zone at 5 mg/ml after 24 hrs. The format is functional. To be noted: RCMB 010093, 24 h, read-out: IZ. In short, it runs like this:
as §2
Take `Cc1noc(NS(=O)(=O)c2ccc(NC(=O)c3cn[nH]c3N)cc2)c1C`: the zone of inhibition at 5000 µg/mL came to 14.6 mm.

Consider `CCOc1ccc(-n2nc(C(=O)Nc3ccc(S(=O)(=O)Nc4onc(C)c4C)cc3)c(N)c2C#N)cc1`, for which the zone of inhibition at 5000 µg/mL amounted to 25.1 mm.

The next assay relates to Staphylococcus epidermidis. The experiment in a line: Antimicrobial activity against Staphylococcus epidermidis RCMB 010024 assessed as inhibition zone at 5 mg/ml after 24 hrs. It counts as functional. Particulars: RCMB 010024, 24 h, read-out: IZ. In outline: as §2
On to `Cc1noc(NS(=O)(=O)c2ccc(NC(=O)c3cn[nH]c3N)cc2)c1C`, for which the zone of inhibition at 5000 µg/mL came to 16.1 mm.

In the case of `CCOc1ccc(-n2nc(C(=O)Nc3ccc(S(=O)(=O)Nc4onc(C)c4C)cc3)c(N)c2C#N)cc1`, the zone of inhibition at 5000 µg/mL was determined as 18.9 mm.

In another assay the test system is Aspergillus fumigatus. Kind of assay: Antifungal activity against Aspergillus fumigatus RCMB 02568 assessed as inhibition zone at 5 mg/ml after 48 hrs. The format is functional. Particulars: RCMB 02568, 48 h, read-out: IZ. In outline:
(§3)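 Disk diffusion on nutrient agar seeded with 10^4 CFU/mL fungus. Sterile filter-paper disks carried 100 µL of a 5 mg/mL DMF solution, and DMF alone served as control. Plates were incubated at 25 °C for 48 h. Mean inhibition zone in mm ± SD was read beyond the 6 mm diameter, in triplicate.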
Consider `Cc1noc(NS(=O)(=O)c2ccc(NC(=O)c3cn[nH]c3N)cc2)c1C`, for which the zone of inhibition at 5000 µg/mL stood at 18.6 mm.

For the compound `CCOc1ccc(-n2nc(C(=O)Nc3ccc(S(=O)(=O)Nc4onc(C)c4C)cc3)c(N)c2C#N)cc1`, the zone of inhibition at 5000 µg/mL turned out to be 23 mm.

Another assay relates to Geotrichum candidum. Kind of assay: Antifungal activity against Geotrichum candidum RCMB 05097 assessed as absence of turbidity after 48 hrs. It counts as functional. To be noted: RCMB 05097, 48 h. In outline:
(§4)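 Broth microdilution in Sabouraud liquid medium. DMF stocks at 1000 µg/mL were diluted in broth to give twofold serial dilutions over 500–0.007 µg/mL. Fungal inoculum was about 10^4 CFU/mL in 96-well plates, sealed and incubated at 25 °C for 48 h in a humid chamber. MIC was taken as the lowest concentration with no visible turbidity. DMF and uninoculated-medium controls were included.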
Take `Cc1noc(NS(=O)(=O)c2ccc(NC(=O)c3cn[nH]c3N)cc2)c1C`: the MIC is 7.81 µg/mL (≈ 20.7 µM).

On to `CCOc1ccc(-n2nc(C(=O)Nc3ccc(S(=O)(=O)Nc4onc(C)c4C)cc3)c(N)c2C#N)cc1`, for which the MIC came to 0.49 µg/mL (≈ 0.939 µM).

The test system of a further assay is Streptococcus pneumoniae. Kind of assay: Antimicrobial activity against Streptococcus pneumoniae RCMB 010010 assessed as inhibition zone at 5 mg/ml after 24 hrs. It counts as functional. Particulars: RCMB 010010, 24 h, read-out: IZ. In short, it runs like this:
as §2
As for `Cc1noc(NS(=O)(=O)c2ccc(NC(=O)c3cn[nH]c3N)cc2)c1C`, the zone of inhibition at 5000 µg/mL amounted to 17.8 mm.

On to `CCOc1ccc(-n2nc(C(=O)Nc3ccc(S(=O)(=O)Nc4onc(C)c4C)cc3)c(N)c2C#N)cc1`, for which the zone of inhibition at 5000 µg/mL worked out at 20 mm.

For another assay, the system named is Geotrichum candidum. The experiment in a line: Antifungal activity against Geotrichum candidum RCMB 05097 assessed as inhibition zone at 5 mg/ml after 48 hrs. It counts as functional. To be noted: RCMB 05097, 48 h, read-out: IZ. In short, it runs like this: as §3
With `Cc1noc(NS(=O)(=O)c2ccc(NC(=O)c3cn[nH]c3N)cc2)c1C`, the zone of inhibition at 5000 µg/mL was found to be 18.9 mm.

In the case of `CCOc1ccc(-n2nc(C(=O)Nc3ccc(S(=O)(=O)Nc4onc(C)c4C)cc3)c(N)c2C#N)cc1`, the zone of inhibition at 5000 µg/mL turned out to be 21.9 mm.

The next assay concerns Staphylococcus epidermidis. The experiment in a line: Antimicrobial activity against Staphylococcus epidermidis RCMB 010024 assessed as absence of turbidity after 24 hrs. It counts as functional. To be noted: RCMB 010024, 24 h. In outline:
as §1
On to `Cc1noc(NS(=O)(=O)c2ccc(NC(=O)c3cn[nH]c3N)cc2)c1C`, for which the MIC was found to be 31.2 µg/mL (≈ 83 µM).

`CCOc1ccc(-n2nc(C(=O)Nc3ccc(S(=O)(=O)Nc4onc(C)c4C)cc3)c(N)c2C#N)cc1`: the minimal inhibitory concentration (MIC) was 3.9 µg/mL (≈ 7.48 µM).

For a further assay, the system named is Proteus vulgaris. Kind of assay: Antimicrobial activity against Proteus vulgaris RCMB 010085 assessed as inhibition zone at 5 mg/ml after 24 hrs. It counts as functional. To be noted: RCMB 010085, 24 h, read-out: IZ. In short, it runs like this: as §2
Take `Cc1noc(NS(=O)(=O)c2ccc(NC(=O)c3cn[nH]c3N)cc2)c1C`: the zone of inhibition at 5000 µg/mL came to 11 mm.

As to `CCOc1ccc(-n2nc(C(=O)Nc3ccc(S(=O)(=O)Nc4onc(C)c4C)cc3)c(N)c2C#N)cc1`, the zone of inhibition at 5000 µg/mL came to 18.2 mm.

The next assay has as its system Bacillus subtilis. Kind of assay: Antimicrobial activity against Bacillis subtilis RCMB 010067 assessed as inhibition zone at 5 mg/ml after 24 hrs. The format is functional. Particulars: RCMB 010067, 24 h, read-out: IZ. In outline:
as §2
As for `Cc1noc(NS(=O)(=O)c2ccc(NC(=O)c3cn[nH]c3N)cc2)c1C`, the zone of inhibition at 5000 µg/mL was 18 mm.

Take `CCOc1ccc(-n2nc(C(=O)Nc3ccc(S(=O)(=O)Nc4onc(C)c4C)cc3)c(N)c2C#N)cc1`: the zone of inhibition at 5000 µg/mL was found to be 19.6 mm.

In another assay the test system is Syncephalastrum racemosum. Kind of assay: Antifungal activity against Syncephalastrum racemosum RCMB 05922 assessed as absence of turbidity after 48 hrs. It counts as functional. Particulars: RCMB 05922, 48 h.
Regarding `Cc1noc(NS(=O)(=O)c2ccc(NC(=O)c3cn[nH]c3N)cc2)c1C`, the MIC came out at 15.6 µg/mL (≈ 41.5 µM).

`CCOc1ccc(-n2nc(C(=O)Nc3ccc(S(=O)(=O)Nc4onc(C)c4C)cc3)c(N)c2C#N)cc1`: the MIC is 0.06 µg/mL (≈ 0.115 µM).

The subject of the next assay is Escherichia coli. Kind of assay: Antimicrobial activity against Escherichia coli RCMB 010052 assessed as absence of turbidity after 24 hrs. It counts as functional. Particulars: RCMB 010052, 24 h. In outline:
as §1
For `Cc1noc(NS(=O)(=O)c2ccc(NC(=O)c3cn[nH]c3N)cc2)c1C`, the MIC turned out to be 125 µg/mL (≈ 332 µM).

`CCOc1ccc(-n2nc(C(=O)Nc3ccc(S(=O)(=O)Nc4onc(C)c4C)cc3)c(N)c2C#N)cc1`: the MIC is 31.2 µg/mL (≈ 59.9 µM).

In a further assay the test system is Syncephalastrum racemosum. The experiment in a line: Antifungal activity against Syncephalastrum racemosum RCMB 05922 assessed as inhibition zone at 5 mg/ml after 48 hrs. It counts as functional. To be noted: RCMB 05922, 48 h, read-out: IZ.
Consider `Cc1noc(NS(=O)(=O)c2ccc(NC(=O)c3cn[nH]c3N)cc2)c1C`, for which the zone of inhibition at 5000 µg/mL is 17.2 mm.

Turning to `CCOc1ccc(-n2nc(C(=O)Nc3ccc(S(=O)(=O)Nc4onc(C)c4C)cc3)c(N)c2C#N)cc1`, the zone of inhibition at 5000 µg/mL came out at 24.6 mm.

The next assay deals with Bacillus subtilis. The experiment in a line: Antimicrobial activity against Bacillis subtilis RCMB 010067 assessed as absence of turbidity after 24 hrs. It counts as functional. To be noted: RCMB 010067, 24 h. In outline: as §1
With `Cc1noc(NS(=O)(=O)c2ccc(NC(=O)c3cn[nH]c3N)cc2)c1C`, the MIC was 7.81 µg/mL (≈ 20.7 µM).

`CCOc1ccc(-n2nc(C(=O)Nc3ccc(S(=O)(=O)Nc4onc(C)c4C)cc3)c(N)c2C#N)cc1`: the MIC was 1.95 µg/mL (≈ 3.74 µM).

The next assay deals with Aspergillus fumigatus. Kind of assay: Antifungal activity against Aspergillus fumigatus RCMB 02568 assessed as absence of turbidity after 48 hrs. Particulars: RCMB 02568, 48 h. It counts as functional. In short, it runs like this: as §4
Take `Cc1noc(NS(=O)(=O)c2ccc(NC(=O)c3cn[nH]c3N)cc2)c1C`: the MIC is 7.81 µg/mL (≈ 20.7 µM).

As to `CCOc1ccc(-n2nc(C(=O)Nc3ccc(S(=O)(=O)Nc4onc(C)c4C)cc3)c(N)c2C#N)cc1`, the MIC is 0.24 µg/mL (≈ 0.46 µM).

In another assay the test system is Proteus vulgaris. The experiment in a line: Antimicrobial activity against Proteus vulgaris RCMB 010085 assessed as absence of turbidity after 24 hrs. The format is functional. To be noted: RCMB 010085, 24 h. In outline:
as §1
Regarding `Cc1noc(NS(=O)(=O)c2ccc(NC(=O)c3cn[nH]c3N)cc2)c1C`, the MIC was found to be 500 µg/mL (≈ 1330 µM).

Take `CCOc1ccc(-n2nc(C(=O)Nc3ccc(S(=O)(=O)Nc4onc(C)c4C)cc3)c(N)c2C#N)cc1`: the MIC was 7.81 µg/mL (≈ 15 µM).
